Source: ChEMBL document CHEMBL1221298, “InCl3 mediated one-pot multicomponent synthesis, anti-microbial, antioxidant and anticancer evaluation of 3-pyranyl indole derivatives” (Bioorg Med Chem Lett, 2010)
Converted amounts (≈) assume the structure as drawn. The source made the active and inactive calls. The rule behind the calls is not given here.

Columns and labels:
Type in all cases: functional
Escherichia coli [1] = experiment: microbe, parasite or virus in culture; settings: ATCC 25922, 24 h, read-out: IZ
[2] = Antioxidant activity assessed as ABTS radical scavenging activity
In short: (§1)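 Test samples at 50, 100, 200 and 400 ug/ml were each mixed with 1 ml of freshly prepared ABTS radical cation solution, adjusted to absorbance 0.7–0.9 at 734 nm. Mixtures reacted 2 h in the dark, then absorbance was read at 734 nm against a blank. Scavenging % was taken as the absorbance decrease relative to ABTS solution without test sample.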

[3] = Antioxidant activity assessed as ABTS radical scavenging activity at 100 ug/ml
In short: as §1

[4] = system: Radical scavenging activity; experiment: Antioxidant activity assessed as DPPH radical scavenging activity at 200 ug/ml
In short: (§2)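 Each test sample was mixed with 1 ml DPPH in methanol, incubated at 37 °C for 30 min, and read spectrophotometrically at 517 nm with a blank reading. Scavenging % was expressed as the absorbance decrease at 517 nm relative to DPPH solution without test sample.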

[5] = Antioxidant activity assessed as ABTS radical scavenging activity at 200 ug/ml
In short: as §1

[6] = Antioxidant activity assessed as ABTS radical scavenging activity at 400 ug/ml
In short: as §1

Bacillus cereus [7] = experiment: microbe, parasite or virus in culture; settings: ATCC 11778, 24 h
MCF7 = experiment: Cytotoxicity against human MCF7 cells after 24 hrs by MTT assay; settings: MCF7, 24 h
In short: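 Exponentially growing cells plated at 10⁴ cells/well and allowed to attach, then exposed to test compounds or doxorubicin (dissolved in 0.1% DMSO, diluted in medium; range 1–100) for 24 h; controls received medium with 0.1% DMSO. MTT (1 mg/ml) added for 4 h at 37 °C, formazan dissolved in DMSO, absorbance read at 540 nm; % cytotoxicity calculated from blank-corrected absorbances versus control.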

[8] = system: Radical scavenging activity; experiment: Antioxidant activity assessed as DPPH radical scavenging activity at 400 ug/ml
In short: as §2

Klebsiella pneumoniae [9] = experiment: microbe, parasite or virus in culture; settings: ATCC 11298, 24 h
Klebsiella pneumoniae [10] = experiment: microbe, parasite or virus in culture; settings: ATCC 11298, 24 h, read-out: IZ
[11] = Antioxidant activity assessed as ABTS radical scavenging activity at 50 ug/ml
In short: as §1

Staphylococcus aureus [12] = experiment: microbe, parasite or virus in culture; settings: ATCC 9144, 24 h
[13] = system: Radical scavenging activity; experiment: Antioxidant activity assessed as DPPH radical scavenging activity at 100 ug/ml
In short: as §2

Staphylococcus aureus [14] = experiment: microbe, parasite or virus in culture; settings: ATCC 9144, 24 h, read-out: IZ
Bacillus cereus [15] = experiment: Antimicrobial activity against Bacillus cereus ATCC 11778 at 100 ug/ml after 24 hrs by paper disk diffusion method; settings: ATCC 11778, 24 h, read-out: IZ
[16] = system: Radical scavenging activity; experiment: Antioxidant activity assessed as DPPH radical scavenging activity at 50 ug/ml
In short: as §2

Escherichia coli [17] = experiment: microbe, parasite or virus in culture; settings: ATCC 25922, 24 h
[18] = system: Radical scavenging activity; experiment: Antioxidant activity assessed as DPPH radical scavenging activity
In short: as §2

SMILES	zone of inhibition at 100 µg/mL (Escherichia coli [1]) [mm]	IC50 [2] [µg/mL]	Activity ([3]; at 100 µg/mL) [%]	Activity ([4]; at 200 µg/mL) [%]	Activity ([5]; at 200 µg/mL) [%]	Activity ([6]; at 400 µg/mL) [%]	MIC (Bacillus cereus [7]) [µg/mL]	GI50 (MCF7) [µM]	LC50 (concentration killing 50% of cells) (MCF7) [µM]	TGI (MCF7) [µM]	Activity ([8]; at 400 µg/mL) [%]	MIC (Klebsiella pneumoniae [9]) [µg/mL]	zone of inhibition at 100 µg/mL (Klebsiella pneumoniae [10]) [mm]	Activity ([11]; at 50 µg/mL) [%]	MIC (Staphylococcus aureus [12]) [µg/mL]	Activity ([13]; at 100 µg/mL) [%]	zone of inhibition at 100 µg/mL (Staphylococcus aureus [14]) [mm]	zone of inhibition at 100 µg/mL (Bacillus cereus [15]) [mm]	Activity ([16]; at 50 µg/mL) [%]	MIC (Escherichia coli [17]) [µg/mL]	other results
N#CC1=C(N)OC(c2c[nH]c3ccccc23)=C(C#N)C1c1ccc(Br)cc1 (configuration not stated)	15	947.09 (≈ 2270 µM)	14.6	54.3	10.6	22.7	28 (≈ 67.1 µM)	21.8	> 100	48.1	57.8	26.3 (≈ 63 µM)	16	14.2	21.3 (≈ 51 µM)	49.7	20	14	46.7	25.4 (≈ 60.9 µM)	IC50 [18]: 117.8 µg/mL (≈ 282 µM)
N#CC1=C(N)OC(c2c[nH]c3ccccc23)=C(C#N)C1c1ccc2ccccc2c1 (configuration not stated)	16	–	–	–	–	–	23.3 (≈ 60 µM)	15.5	91.5	46.6	–	30.5 (≈ 78.5 µM)	15	–	32.4 (≈ 83.4 µM)	–	14	15	–	29.4 (≈ 75.7 µM)	Activity [2]: inactive; Activity [3]: inactive; Activity [4]: inactive; Activity [5]: inactive; Activity [6]: inactive; Activity [8]: inactive; Activity [11]: inactive; Activity [13]: inactive; Activity [16]: inactive; Activity [18]: inactive
COc1ccc(C2C(C#N)=C(N)OC(c3c[nH]c4ccccc34)=C2C#N)cc1OC (configuration not stated)	17	867.28 (≈ 2180 µM)	19.1	59.1	26.1	28.1	25.4 (≈ 63.8 µM)	20.6	72.1	37.4	62.9	21.2 (≈ 53.2 µM)	17	14.5	31.8 (≈ 79.8 µM)	57.9	15	16	55.8	26.7 (≈ 67 µM)	IC50 [18]: < 50 µg/mL
N#CC1=C(N)OC(c2c[nH]c3ccccc23)=C(C#N)C1c1cccc2ccccc12 (configuration not stated)	16	> 1000	6.8	22.8	7.7	10.4	26.2 (≈ 67.5 µM)	18.2	80.2	33.9	26.4	33.2 (≈ 85.5 µM)	15	4.7	28.6 (≈ 73.6 µM)	21.8	15	16	18.8	28 (≈ 72.1 µM)	IC50 [18]: 1599.62 µg/mL (≈ 4120 µM)
Cc1ccc(C2C(C#N)=C(N)OC(c3c[nH]c4ccccc34)=C2C#N)cc1 (configuration not stated)	15	> 1000	5.5	28.9	6.2	8.5	25.8 (≈ 73.2 µM)	–	–	–	30.4	25.1 (≈ 71.2 µM)	17	5.2	22.3 (≈ 63.3 µM)	25.8	20	14	24.8	36.3 (≈ 103 µM)	IC50 [18]: 1590.74 µg/mL (≈ 4510 µM)
